# Laboratory results as given in ChEMBL document CHEMBL1128382, “N4-unsubstituted N1-arylpiperazines as high-affinity 5-HT1A receptor ligands” (J Med Chem, 1995).
# Target: T1, 5-hydroxytryptamine receptor 1A (Rattus norvegicus, UniProt P19327)
# T1 sequence (P19327 whole entry): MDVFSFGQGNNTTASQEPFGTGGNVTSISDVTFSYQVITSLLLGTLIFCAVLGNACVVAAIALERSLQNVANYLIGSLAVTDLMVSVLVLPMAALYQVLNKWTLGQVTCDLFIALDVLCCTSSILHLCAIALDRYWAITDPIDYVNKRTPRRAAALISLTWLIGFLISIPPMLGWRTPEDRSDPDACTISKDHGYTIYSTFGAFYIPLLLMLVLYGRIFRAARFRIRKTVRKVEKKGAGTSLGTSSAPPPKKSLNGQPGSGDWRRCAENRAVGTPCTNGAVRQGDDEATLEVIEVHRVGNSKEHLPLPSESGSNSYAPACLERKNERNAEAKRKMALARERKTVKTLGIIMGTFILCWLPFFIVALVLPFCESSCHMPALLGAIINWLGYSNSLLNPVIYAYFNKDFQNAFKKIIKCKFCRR
# Assay: Displacement of [3H]2-(di-N-propylamino)-8-hydroxytetralin from central 5-hydroxytryptamine 1A receptor recognition sites in rat frontal cortex homogenates.
# Assay type: tissue-based
# How it was run: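 Competition binding against tritiated 8-OH-DPAT in rat frontal cortex homogenate. Ki values come from n separate determinations, each testing four to six ligand concentrations in triplicate.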
row,Compound,Ki [nM]
1,N#Cc1ccc2ccoc2c1N1CCNCC1,220
2,C1=COc2c(cccc2N2CCNCC2)O1,12
3,COc1ccc(N2CCNCC2)c2occc12,430
4,c1cc(N2CCNCC2)c2[nH]ccc2c1,200
5,c1cc(N2CCNCC2)c2sccc2c1,9.9
6,O=[N+]([O-])c1ccc2ccoc2c1N1CCNCC1,140
7,COc1ccc(N2CCNCC2)cc1,20000
8,CC1=COc2c(cccc2N2CCNCC2)O1,5.2
9,COc1cccc(N2CCNCC2)c1OC,1000
10,c1cc2c(c(N3CCNCC3)c1)CCCC2,84
11,c1ccc2c(N3CCNCC3)cccc2c1,18
12,Fc1ccc(N2CCNCC2)c2occc12,18
13,Brc1cc(N2CCNCC2)c2occc2c1,35
14,Cc1cc2cccc(N3CCNCC3)c2o1,13
15,Fc1cc(N2CCNCC2)c2occc2c1,105
16,Cc1cc(N2CCNCC2)c2occc2c1,120
17,Brc1ccc(N2CCNCC2)c2occc12,300
18,Brc1coc2c(N3CCNCC3)cccc12,130
19,COc1ccc2c(c1N1CCNCC1)OCCO2,> 10000
20,c1ccc(N2CCNCC2)cc1 [PHENYLPIPERAZINE],500
21,COc1cc(N2CCNCC2)c2occc2c1,28
22,Fc1ccc2ccoc2c1N1CCNCC1,5.8
23,COc1cccc(N2CCNCC2)c1,320
24,Cc1ccc(N2CCNCC2)c2occc12,220
25,Cc1coc2c(N3CCNCC3)cccc12,73
26,Clc1ccc2c(c1N1CCNCC1)OCCO2,200
